Experiment [1] addresses Drosophila Slowpoke calcium-dependent potassium channel (dSlo) (Drosophila melanogaster, UniProt Q03720). Nature of the experiment: Inside-out patch recording of dSlo current with peptide on the cytoplasmic side. The experiment is classed as cell-based. In a few lines: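 Inside-out patches came from CHO cells transfected with dSlo, in symmetrical 150 mM KCl, 0.5 mM HEDTA, 1 mM Mg²⁺, 10 mM HEPES pH 7.2, with 7 μM free Ca²⁺, at room temperature. Peptide was dissolved in the bath (cytoplasmic side). Patches were stepped from −80 to +140 mV; the mean current over the last 10 ms was normalized to the same patch before peptide. A Hill equation fit across concentrations gave IC50.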

The subject of another experiment is BK channels. As to conditions: wild type and calcium bowl mutant channels; ref Zakharov et al., 2005; cited from earlier work.
The subject of a further experiment is dSlo. Nature of the experiment: Coimmunoprecipitation of Slobs with dSlo from CHO cell lysates, Western blot. The experiment is classed as binding, Drosophila. The note with it: cotransfected CHO cells, anti-Slob immunoprecipitation. In a few lines:
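Slobs were cotransfected with the channel into CHO cells (Ham's F-12, 10% FBS, penicillin/streptomycin) using Lipofectamine 2000. Lysis was 1 d later in Tris-HCl pH 7.5/NaCl/KCl/NaF/1% CHAPS buffer with DTT and protease inhibitors. The 16,000 g supernatant was incubated with anti-Slob for 2 h at 4°C, then protein A/G agarose overnight at 4°C, with four PBS washes. SDS-PAGE, nitrocellulose, anti-dSlo 1 h at RT, HRP anti-rabbit, ECL. Controls were blank vector and nontransfected cells.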
(In western blotting, separated proteins are transferred to a membrane and probed.)

Experiment [2] concerns dSloD5N5 (calcium bowl mutant of dSlo). The experiment is classed as cell-based, Drosophila. In a few lines: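 CHO cells were cotransfected 1:1 (molar) with dSloD5N5 and Slob57 or truncation mutants using Lipofectamine 2000. Whole-cell recording was done 1 d later at room temperature with 2–4 MΩ pipettes, in symmetrical 150 mM KCl, 0.5 mM HEDTA, 2 mM MgCl₂, 10 mM HEPES pH 7.2, with 110 or 300 μM free Ca²⁺ in the pipette. Holding was −80 mV, then −120 mV afterward. 350-ms pulses were used for inactivation; 100-ms pulses gave G–V from peak tail currents and V1/2. Mean ± SEM, ANOVA/Bonferroni.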

Ends that are not written are not given here.

Drosophila Slowpoke calcium-dependent potassium channel (dSlo), sequence (Q03720 whole entry): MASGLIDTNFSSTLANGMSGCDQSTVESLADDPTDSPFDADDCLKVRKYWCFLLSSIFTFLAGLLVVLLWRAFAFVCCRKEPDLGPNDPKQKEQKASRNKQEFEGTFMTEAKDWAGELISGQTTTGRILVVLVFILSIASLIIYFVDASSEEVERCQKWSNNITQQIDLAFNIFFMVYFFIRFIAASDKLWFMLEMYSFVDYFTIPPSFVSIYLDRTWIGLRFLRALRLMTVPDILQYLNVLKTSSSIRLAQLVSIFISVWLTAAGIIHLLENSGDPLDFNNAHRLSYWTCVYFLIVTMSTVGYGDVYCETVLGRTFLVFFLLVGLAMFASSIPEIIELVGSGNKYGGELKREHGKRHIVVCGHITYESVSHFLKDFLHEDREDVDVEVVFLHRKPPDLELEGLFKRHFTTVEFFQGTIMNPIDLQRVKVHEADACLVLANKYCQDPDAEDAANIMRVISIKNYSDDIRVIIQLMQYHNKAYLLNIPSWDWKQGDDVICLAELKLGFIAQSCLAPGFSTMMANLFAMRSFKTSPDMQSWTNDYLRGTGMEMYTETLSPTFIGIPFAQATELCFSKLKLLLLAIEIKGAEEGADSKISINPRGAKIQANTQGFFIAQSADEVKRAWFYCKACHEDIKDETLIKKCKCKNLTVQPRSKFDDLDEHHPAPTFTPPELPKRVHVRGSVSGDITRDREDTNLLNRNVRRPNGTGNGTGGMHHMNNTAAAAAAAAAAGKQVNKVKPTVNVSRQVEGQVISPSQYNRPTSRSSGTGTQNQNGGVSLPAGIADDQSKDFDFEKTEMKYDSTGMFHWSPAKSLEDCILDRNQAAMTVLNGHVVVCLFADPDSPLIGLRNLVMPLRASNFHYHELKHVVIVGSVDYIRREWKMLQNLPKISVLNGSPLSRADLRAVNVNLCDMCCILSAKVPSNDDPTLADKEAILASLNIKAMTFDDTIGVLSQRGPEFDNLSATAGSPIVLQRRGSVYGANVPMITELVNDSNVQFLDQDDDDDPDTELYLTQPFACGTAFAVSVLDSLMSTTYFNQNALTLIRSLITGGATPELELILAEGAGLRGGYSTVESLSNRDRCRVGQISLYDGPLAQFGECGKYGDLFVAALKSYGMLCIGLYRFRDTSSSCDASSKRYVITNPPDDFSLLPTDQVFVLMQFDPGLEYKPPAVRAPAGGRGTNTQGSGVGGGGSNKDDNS

Usually IC50 stands for the point on the concentration scale where inhibition reaches its midpoint. Usually Kd stands for the equilibrium constant for the complex coming apart. In the case of MFKFNK [MFKFNK], in experiment [1], the IC50 stood at 31 µM and the Kd was 162 µM.

As to `CC(=O)c1c(O)c(C)c(O)c(Cc2c(O)c3c(c(C(=O)/C=C/c4ccccc4)c2O)OC(C)(C)C=C3)c1O` [mallotoxin], the “Ca2+ dependence of the modulation of BK channels” value in the experiment on BK channels was “independent of Ca^2+ binding”.

B1: Slob57ΔN15: amino-terminal 15 residue–truncated Slob57 (deletion of residues 2–16) (protein)
chain: MNSAVTGHDPFVRPPVPEKKVRNIMKKLHKANGLKRSNSAIEFDVSALTAANRRQIYSSNRSASSEQDNSDLSEHSEKSPLVSARLDNLARLFFSKSMPAETGSRDTIDSVLTTRPNIKYQYSALDSGNGIVERSPRERAQREKALNATQEWIQGANGRYEVIAHLDEIGSRHGKNWFLVTDASVRTDRLQTLLPLPPDCVAFEDLPPNECAREILMELLGSLHHPYIYPVLDLGFLRNSSYNYACLVTPFNSRGSLKDLIYKAQWNEPWARKYTRKPNGLPVSQVQRLGRQILEALLFLKERGFPLHGHLHSGNVILQNGAARLSGLENGLLGLSSRINAVMWSRSVTEIENVDIVCFGHLLYEMCTGQELTTPKPSMRVLEMELQHYPQIGQTRKQILEILGLIFEPPSGVCPSVEDLVLCDLFRSIDLRELRGPCFSTIKPSLSRSTLNLLQAVKKRQCASLGHSLSEANSPCTPPSTPHDRRTGVLPAPYEVFRMY
For the molecule B1, the “binding to dSlo (coimmunoprecipitation)” value with dSlo is given as “still bind to dSlo”.

B2: Slob57ΔN5: amino-terminal five residue–truncated Slob57 (deletion of residues 2–6) (protein)
chain: MAAQQQRIDNRNSAVTGHDPFVRPPVPEKKVRNIMKKLHKANGLKRSNSAIEFDVSALTAANRRQIYSSNRSASSEQDNSDLSEHSEKSPLVSARLDNLARLFFSKSMPAETGSRDTIDSVLTTRPNIKYQYSALDSGNGIVERSPRERAQREKALNATQEWIQGANGRYEVIAHLDEIGSRHGKNWFLVTDASVRTDRLQTLLPLPPDCVAFEDLPPNECAREILMELLGSLHHPYIYPVLDLGFLRNSSYNYACLVTPFNSRGSLKDLIYKAQWNEPWARKYTRKPNGLPVSQVQRLGRQILEALLFLKERGFPLHGHLHSGNVILQNGAARLSGLENGLLGLSSRINAVMWSRSVTEIENVDIVCFGHLLYEMCTGQELTTPKPSMRVLEMELQHYPQIGQTRKQILEILGLIFEPPSGVCPSVEDLVLCDLFRSIDLRELRGPCFSTIKPSLSRSTLNLLQAVKKRQCASLGHSLSEANSPCTPPSTPHDRRTGVLPAPYEVFRMY
Consider B2, for which the “binding to dSlo (coimmunoprecipitation)” value with dSlo was “still bind to dSlo”.

B3: Slob57: ion channel auxiliary protein that binds to and modulates the Drosophila Slowpoke channel (dSlo) (protein)
chain: MFKFNKAAQQQRIDNRNSAVTGHDPFVRPPVPEKKVRNIMKKLHKANGLKRSNSAIEFDVSALTAANRRQIYSSNRSASSEQDNSDLSEHSEKSPLVSARLDNLARLFFSKSMPAETGSRDTIDSVLTTRPNIKYQYSALDSGNGIVERSPRERAQREKALNATQEWIQGANGRYEVIAHLDEIGSRHGKNWFLVTDASVRTDRLQTLLPLPPDCVAFEDLPPNECAREILMELLGSLHHPYIYPVLDLGFLRNSSYNYACLVTPFNSRGSLKDLIYKAQWNEPWARKYTRKPNGLPVSQVQRLGRQILEALLFLKERGFPLHGHLHSGNVILQNGAARLSGLENGLLGLSSRINAVMWSRSVTEIENVDIVCFGHLLYEMCTGQELTTPKPSMRVLEMELQHYPQIGQTRKQILEILGLIFEPPSGVCPSVEDLVLCDLFRSIDLRELRGPCFSTIKPSLSRSTLNLLQAVKKRQCASLGHSLSEANSPCTPPSTPHDRRTGVLPAPYEVFRMY
As for B3, the “shift of the conductance–voltage relationship of dSloD5N5” value in experiment [2] (100-ms test pulse, 110 μM free Ca2+) is reported as “does not rightward shift”. Besides, the “modulation of V1/2 of dSloD5N5” value in experiment [2] (100-ms test pulse, 300 μM free Ca2+) is “not modulated”. The “inactivation of dSloD5N5” value in experiment [2] (coexpression in CHO cells, whole cell, 110 μM free Ca2+, 350-ms test pulse) is “causes dSloD5N5 inactivation”.

Source of the values: article PMC2151581 (The Journal of General Physiology, 2006).
